Experimental data as given in ChEMBL document CHEMBL4393692, “Thiazolidinone/thiazole based hybrids - New class of antitrypanosomal agents” (Eur J Med Chem, 2019).
pIC50: −log10 of the molar value.

system: Trypanosoma brucei gambiense; test: Antitrypanosomal activity against bloodstream form of Trypanosoma brucei gambiense Feo reduction in parasite growth after 72 hrs by resazurin dye based fluorescence assay; assay type: functional, organism-based
Method in brief: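 Bloodstream parasites cultured in HMI9 with 10% FCS at 37°C under 5% CO2. Log-phase cells harvested at 3000xg, plated at 10^5 cells/ml with dilutions from 10 down to 0.625 µg/ml (DMSO stocks) for 72 h. Resazurin added at 45 µM final, fluorescence read after a further 4 h. Inhibition vs DMSO control. IC50 from dose-response curve, mean ± SD of three independent experiments.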

Structure (SMILES) | pIC50
CCc1nn2c(/C=N/N=c3/[nH]c(-c4ccc([N+](=O)[O-])cc4)cs3)c(-c3ccccc3)nc2s1 | 4.99
O=[N+]([O-])c1ccc(-c2[nH]c3ccccc3c2/C=N/N=c2\scc(-c3ccc([N+](=O)[O-])cc3)n2-c2ccc(O)cc2)cc1 | 5.82
CC(=O)OCCC1S/C(=N\N=C\c2c(-c3ccc(Br)cc3)[nH]c3ccccc23)NC1=O (stereo not given) | 5.87
CCc1nn2c(/C=N/N=C3\SC(C)C(=O)N3c3ccc(O)cc3)c(-c3ccccc3)nc2s1 (stereo not given) | 5.32
CCc1nn2c(/C=N/N=C3/NC(=O)C(CCOC(C)=O)S3)c(-c3ccc(Br)cc3)nc2s1 (stereo not given) | 5.49
CC1S/C(=N\N=C\c2c(-c3ccc(Cl)cc3)[nH]c3ccccc23)N(Cc2ccco2)C1=O (stereo not given) | 5.77
CCc1nn2c(/C=N/N=C3\SC(C)C(=O)N3c3ccc(O)cc3)c(-c3ccc(Br)cc3)nc2s1 (stereo not given) | 5.82
CCc1nn2c(/C=N/N=c3\scc(-c4ccc([N+](=O)[O-])cc4)n3-c3ccc(O)cc3)c(-c3ccc([N+](=O)[O-])cc3)nc2s1 | 5.59
CCc1nn2cc(-c3ccccc3)nc2s1 | < 4.40
CC(=O)OCCC1S/C(=N\N=C\c2c(-c3ccc(Cl)cc3)[nH]c3ccccc23)NC1=O (stereo not given) | 5.87
CCc1nn2c(/C=N/N=C3/NC(=O)C(C)S3)c(-c3ccc(Br)cc3)nc2s1 (stereo not given) | 5.02
O=C1CS/C(=N\N=C\c2c(-c3ccc(Cl)cc3)[nH]c3ccccc23)N1Cc1ccco1 | 5.14
CC1S/C(=N\N=C\c2c(-c3ccc(Br)cc3)[nH]c3ccccc23)NC1=O (stereo not given) | 5.87
CCc1nn2c(/C=N/N=C3\SC(CCOC(C)=O)C(=O)N3c3ccc(O)cc3)c(-c3ccccc3)nc2s1 (stereo not given) | 5.57
CCC1S/C(=N\N=C\c2c(-c3ccc(Cl)cc3)[nH]c3ccccc23)N(Cc2ccco2)C1=O (stereo not given) | 5.77
CCOC(=O)c1s/c(=N\N=C\c2c(-c3ccc(Br)cc3)nc3sc(CC)nn23)n(-c2ccc(O)cc2)c1C | 6.00
CCc1nn2c(/C=N/N=C3/NC(=O)C(CCOC(C)=O)S3)c(-c3ccc([N+](=O)[O-])cc3)nc2s1 (stereo not given) | 4.79
CCC1S/C(=N\N=C\c2c(-c3ccc(Cl)cc3)[nH]c3ccccc23)NC1=O (stereo not given) | 5.85
O=C1N/C(=N/N=C/c2c(-c3ccc(Br)cc3)[nH]c3ccccc23)SC1CCO (stereo not given) | 5.48
CCOC(=O)c1s/c(=N\N=C\c2c(-c3ccc([N+](=O)[O-])cc3)nc3sc(CC)nn23)[nH]c1C | < 4.70

Structure (SMILES) | pIC50
CCc1nn2c(/C=N/N=C3/NC(=O)C(CC)S3)c(-c3ccc([N+](=O)[O-])cc3)nc2s1 (stereo not given) | < 4.70
CCc1nn2c(/C=N/N=c3\scc(-c4ccccc4)n3-c3ccc(O)cc3)c(-c3ccccc3)nc2s1 | 5.52
CCC1S/C(=N\N=C\c2c(-c3ccc([N+](=O)[O-])cc3)[nH]c3ccccc23)NC1=O (stereo not given) | 5.21
CCc1nn2c(/C=N/N=c3/[nH]c(-c4ccc([N+](=O)[O-])cc4)cs3)c(-c3ccc([N+](=O)[O-])cc3)nc2s1 | 5.36
CCc1nn2c(/C=N/N=c3/[nH]c(-c4ccc([N+](=O)[O-])cc4)cs3)c(-c3ccc(Br)cc3)nc2s1 | 5.04
CC1S/C(=N\N=C\c2c(-c3ccc(Cl)cc3)[nH]c3ccccc23)N(c2ccc(O)cc2)C1=O (stereo not given) | 5.93
Clc1ccc(-c2[nH]c3ccccc3c2/C=N/Nc2nc(-c3ccc(Br)cc3)cs2)cc1 | 5.82
CCc1nn2c(/C=N/N=C3\SC(CC)C(=O)N3c3ccc(O)cc3)c(-c3ccc(Br)cc3)nc2s1 (stereo not given) | 5.82
CCC1S/C(=N\N=C\c2c(-c3ccc(Br)cc3)[nH]c3ccccc23)NC1=O (stereo not given) | 5.82
CCOC(=O)c1sc(N/N=C/c2c(-c3ccc([N+](=O)[O-])cc3)[nH]c3ccccc23)nc1C | 6.13
CC1S/C(=N\N=C\c2c(-c3ccc([N+](=O)[O-])cc3)[nH]c3ccccc23)NC1=O (stereo not given) | 5.33
CCOC(=O)c1s/c(=N\N=C\c2c(-c3ccc(Br)cc3)nc3sc(CC)nn23)[nH]c1C | 5.13
CCc1nn2c(/C=N/N=C3/NC(=O)C(CC)S3)c(-c3ccc(Br)cc3)nc2s1 (stereo not given) | 4.86
CCc1nn2c(/C=N/NC(=S)Nc3ccc(O)cc3)c(-c3ccc([N+](=O)[O-])cc3)nc2s1 | 4.83
CCc1nn2c(/C=N/N=C3\SC(CCOC(C)=O)C(=O)N3c3ccc(O)cc3)c(-c3ccc([N+](=O)[O-])cc3)nc2s1 (stereo not given) | 4.95
CC(=O)OCCC1S/C(=N\N=C\c2c(-c3ccc(Cl)cc3)[nH]c3ccccc23)N(Cc2ccco2)C1=O (stereo not given) | 5.80
CCc1nn2c(/C=N/N=C3\SC(CC)C(=O)N3c3ccc(O)cc3)c(-c3ccccc3)nc2s1 (stereo not given) | < 4.70
CCc1nn2c(/C=N/N=c3\scc(-c4ccc(Br)cc4)n3-c3ccc(O)cc3)c(-c3ccc([N+](=O)[O-])cc3)nc2s1 | 6.23
O=[N+]([O-])c1ccc(-c2[nH]c3ccccc3c2/C=N/Nc2nc(-c3ccccc3)cs2)cc1 | 5.22

Next, values leading:

pIC50 | Structure (SMILES)
5.41 | C=CCSc1nn2c(/C=N/N=C3/NC(=O)CS3)c(-c3ccccc3)nc2s1
5.59 | CCc1nn2c(/C=N/NC(=S)Nc3ccc(O)cc3)c(-c3ccccc3)nc2s1
5.82 | CCc1nn2c(/C=N/NC(=S)Nc3ccc(O)cc3)c(-c3ccc(Br)cc3)nc2s1
4.57 | C=CCSc1nn2cc(-c3ccccc3)nc2s1
< 4.70 | C=CCSc1nn2c(/C=N/N=C3\SCC(=O)N3c3ccc(O)cc3)c(-c3ccccc3)nc2s1
5.36 | C=CCSc1nn2c(/C=N/N=C3/NC(=O)C(C)S3)c(-c3ccccc3)nc2s1 (stereo not given)
5.04 | CCc1nn2c(/C=N/N=C3\SCC(=O)N3c3ccc(O)cc3)c(-c3ccccc3)nc2s1
< 4.60 | CCc1nn2c(/C=N/N=C3/NC(=O)C(C)S3)c(-c3ccccc3)nc2s1 (stereo not given)
5.43 | CCc1nn2c(/C=N/N=C3/NC(=O)C(CC)S3)c(-c3ccccc3)nc2s1 (stereo not given)
< 4.60 | CCc1nn2c(/C=N/NC(N)=S)c(-c3ccc([N+](=O)[O-])cc3)nc2s1
4.74 | CCc1nn2c(/C=N/N=C3/NC(=O)CS3)c(-c3ccccc3)nc2s1
5.57 | CCOC(=O)c1s/c(=N\N=C\c2c(-c3ccccc3)nc3sc(CC)nn23)[nH]c1C
5.04 | CCOC(=O)CSc1nn2c(/C=N/N=C3/NC(=O)C(CC)S3)c(-c3ccccc3)nc2s1 (stereo not given)
< 4.70 | C=CCSc1nn2c(/C=N/N=C3\SC(C)C(=O)N3c3ccc(O)cc3)c(-c3ccccc3)nc2s1 (stereo not given)
< 4.40 | CCc1nn2c(C=O)c(-c3ccccc3)nc2s1
< 4.52 | CCOC(=O)CSc1nn2cc(-c3ccccc3)nc2s1
4.69 | C=CCSc1nn2c(/C=N/N=C3/NC(=O)C(CC)S3)c(-c3ccccc3)nc2s1 (stereo not given)
4.93 | CCc1nn2c(/C=N/N=C3/NC(=O)C(CCOC(C)=O)S3)c(-c3ccccc3)nc2s1 (stereo not given)
< 4.30 | C=CCSc1nn2c(/C=N/NC(=S)Nc3ccc(O)cc3)c(-c3ccccc3)nc2s1
5.41 | CCOC(=O)CSc1nn2c(/C=N/N=C3/NC(=O)C(C)S3)c(-c3ccccc3)nc2s1 (stereo not given)
4.63 | C=CCSc1nn2c(C=O)c(-c3ccccc3)nc2s1
< 4.70 | C=CCSc1nn2c(/C=N/N=C3/NC(=O)C(CC(=O)O)S3)c(-c3ccccc3)nc2s1 (stereo not given)
5.21 | C=CCSc1nn2c(/C=N/NC(N)=S)c(-c3ccccc3)nc2s1
< 4.60 | CCc1nn2c(/C=N/NC(N)=S)c(-c3ccc(Br)cc3)nc2s1
4.68 | CCc1nn2c(/C=N/NC(N)=S)c(-c3ccccc3)nc2s1
6.00 | C=CCSc1nn2c(/C=N/N=C3\SC(CCOC(C)=O)C(=O)N3c3ccc(O)cc3)c(-c3ccccc3)nc2s1 (stereo not given)
